In brackets after ≈: the same amount, converted by molar mass.
How the values were obtained:
Phocaeicola vulgatus [1] = assay: Antibacterial activity against beta-lactamase producing Bacteroides vulgatus by CLSI agar dilution method in presence of clavulanate; assay type: functional
Summary of the method: (§1)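 CLSI agar dilution MICs for anaerobic blood isolates (nonduplicate) collected from bloodstream-infection patients at a Taiwanese tertiary hospital, January–December 2006. Isolates were spotted by Steers replicator onto supplemented Brucella blood agar and incubated anaerobically for 48 h at 35°C. MIC was the lowest drug concentration inhibiting growth. Each run included B. fragilis ATCC 25285, B. thetaiotaomicron ATCC 29741 and E. lentum ATCC 43055 as quality-control strains.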

Phocaeicola vulgatus [2] = assay: Antibacterial activity against beta-lactamase producing Bacteroides vulgatus assessed as resistant isolates by CLSI agar dilution method in presence of clavulanate; assay type: functional
Summary of the method: (§2)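 207 nonduplicate anaerobic blood isolates from patients with bloodstream infections at NTUH, collected January–December 2006. MICs were determined by agar dilution following CLSI guidelines. Inocula were applied with a Steers replicator onto supplemented Brucella blood agar and incubated 48 h at 35°C in an anaerobic chamber. MIC was the lowest concentration inhibiting growth. B. fragilis ATCC 25285, B. thetaiotaomicron ATCC 29741 and E. lentum ATCC 43055 served as controls in each run.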

Fusobacterium varium = assay: Antibacterial activity against Fusobacterium varium by CLSI agar dilution method in presence of clavulanate; assay type: functional
Summary of the method: (§3)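 Agar dilution per CLSI guidelines on nonduplicate anaerobic bloodstream isolates collected at NTUH, January to December 2006. Isolates were spotted by Steers replicator onto supplemented Brucella blood agar and incubated anaerobically for 48 h at 35°C. MIC was the lowest drug concentration that inhibited growth. B. fragilis ATCC 25285, B. thetaiotaomicron ATCC 29741 and E. lentum ATCC 43055 were run as QC in each run.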

Fusobacterium mortiferum [3] = assay: Antibacterial activity against Fusobacterium mortiferum by CLSI agar dilution method in presence of clavulanate; assay type: functional; summary of the method: as §3
[4] = test system: Fusobacterium necrophorum; assay: Antibacterial activity against Fusobacterium necrophorum assessed as resistant isolates by CLSI agar dilution method in presence of clavulanate; assay type: functional; summary of the method: as §2
Prevotella buccae [5] = assay: Antibacterial activity against Prevotella buccae by CLSI agar dilution method in presence of clavulanate; assay type: functional; settings: Segatella buccae; summary of the method: as §3
Prevotella intermedia [6] = assay: Antibacterial activity against Prevotella intermedia by CLSI agar dilution method in presence of clavulanate; assay type: functional; summary of the method: as §3
Prevotella buccae [7] = assay: Antibacterial activity against Prevotella buccae assessed as resistant isolates by CLSI agar dilution method in presence of clavulanate; assay type: functional, Segatella buccae; summary of the method: as §2
[8] = test system: Clostridium paraputrificum; assay: Antibacterial activity against beta-lactamase producing Clostridium paraputrificum assessed as susceptible isolates by CLSI agar dilution method in presence of clavulanate; assay type: functional; summary of the method: as §1
[9] = test system: Peptostreptococcus anaerobius; assay: Antibacterial activity against beta-lactamase producing Peptostreptococcus anaerobius assessed as resistant isolates by CLSI agar dilution method in presence of clavulanate; assay type: functional; summary of the method: as §2
[10] = test system: Peptoniphilus asaccharolyticus; assay: Antibacterial activity against beta-lactamase producing Peptoniphilus asaccharolyticus assessed as susceptible isolates by CLSI agar dilution method in presence of clavulanate; assay type: functional; summary of the method: as §1
[11] = test system: Peptoniphilus asaccharolyticus; assay: Antibacterial activity against beta-lactamase producing Peptoniphilus asaccharolyticus assessed as resistant isolates by CLSI agar dilution method in presence of clavulanate; assay type: functional; summary of the method: as §2
Phocaeicola vulgatus [12] = assay: Antibacterial activity against beta-lactamase producing Bacteroides vulgatus by CLSI agar dilution method; assay type: functional
Bacteroides uniformis = assay: Antibacterial activity against beta-lactamase producing Bacteroides uniformis assessed as susceptible isolates by CLSI agar dilution method; assay type: functional
Bacteroides caccae [13] = assay: Antibacterial activity against beta-lactamase producing Bacteroides caccae by CLSI agar dilution method; assay type: functional
Bacteroides caccae [14] = assay: Antibacterial activity against beta-lactamase producing Bacteroides caccae assessed as resistant isolates by CLSI agar dilution method in presence of Tazobactam; assay type: functional; summary of the method: as §2
Fusobacterium mortiferum [15] = assay: Antibacterial activity against Fusobacterium mortiferum assessed as resistant isolates by CLSI agar dilution method; assay type: functional
Fusobacterium mortiferum [16] = assay: Antibacterial activity against Fusobacterium mortiferum by CLSI agar dilution method in presence of Tazobactam; assay type: functional; summary of the method: as §3
[17] = test system: Fusobacterium necrophorum; assay: Antibacterial activity against Fusobacterium necrophorum assessed as susceptible isolates by CLSI agar dilution method in presence of Tazobactam; assay type: functional; summary of the method: as §3
Fusobacterium nucleatum = assay: Antibacterial activity against Fusobacterium nucleatum assessed as resistant isolates by CLSI agar dilution method in presence of Tazobactam; assay type: functional; summary of the method: as §2
Prevotella intermedia [18] = assay: Antibacterial activity against Prevotella intermedia assessed as susceptible isolates by CLSI agar dilution method; assay type: functional
Veillonella parvula = assay: Antibacterial activity against Veillonella parvula by CLSI agar dilution method in presence of Tazobactam; assay type: functional; summary of the method: as §3
Clostridium tertium = assay: Antibacterial activity against beta-lactamase producing Clostridium tertium assessed as resistant isolates by CLSI agar dilution method; assay type: functional
Clostridium septicum [19] = assay: Antibacterial activity against beta-lactamase producing Clostridium septicum assessed as susceptible isolates by CLSI agar dilution method in presence of Tazobactam; assay type: functional; summary of the method: as §1
Clostridium septicum [20] = assay: Antibacterial activity against beta-lactamase producing Clostridium septicum assessed as resistant isolates by CLSI agar dilution method in presence of Tazobactam; assay type: functional; summary of the method: as §2
[21] = test system: Peptostreptococcus anaerobius; assay: Antibacterial activity against beta-lactamase producing Peptostreptococcus anaerobius by CLSI agar dilution method; assay type: functional
[22] = test system: Peptostreptococcus anaerobius; assay: Antibacterial activity against beta-lactamase producing Peptostreptococcus anaerobius assessed as resistant isolates by CLSI agar dilution method; assay type: functional
[23] = test system: Peptostreptococcus anaerobius; assay: Antibacterial activity against beta-lactamase producing Peptostreptococcus anaerobius assessed as resistant isolates by CLSI agar dilution method in presence of Tazobactam; assay type: functional; summary of the method: as §2
[24] = test system: Peptoniphilus asaccharolyticus; assay: Antibacterial activity against beta-lactamase producing Peptoniphilus asaccharolyticus assessed as susceptible isolates by CLSI agar dilution method; assay type: functional
Finegoldia magna [25] = assay: Antibacterial activity against beta-lactamase producing Finegoldia magna by CLSI agar dilution method; assay type: functional
Finegoldia magna [26] = assay: Antibacterial activity against beta-lactamase producing Finegoldia magna by CLSI agar dilution method in presence of Tazobactam; assay type: functional; summary of the method: as §1

SMILES: CC1(C)S[C@@H]2[C@H](NC(=O)[C@H](N)c3ccc(O)cc3)C(=O)N2[C@H]1C(=O)O [AMOXICILLIN]
- MIC50 (Phocaeicola vulgatus [1]): 8 µg/mL
- MIC90 (Phocaeicola vulgatus [1]): 32 µg/mL
- Activity (Phocaeicola vulgatus [2]): 30%
- MIC50 (Fusobacterium varium): 2 µg/mL
- MIC90 (Fusobacterium varium): 4 µg/mL
- MIC50 (Fusobacterium mortiferum [3]): 2 µg/mL
- MIC90 (Fusobacterium mortiferum [3]): 4 µg/mL
- Activity [4]: 7%
- MIC50 (Prevotella buccae [5]): 4 µg/mL
- MIC90 (Prevotella buccae [5]): 16 µg/mL
- MIC50 (Prevotella intermedia [6]): 4 µg/mL
- MIC90 (Prevotella intermedia [6]): 16 µg/mL
- Activity (Prevotella buccae [7]): 6%
- Activity [8]: 96%
- Activity [9]: 3%
- Activity [10]: 94%
- Activity [11]: 3%

SMILES: CCN1CCN(C(=O)N[C@@H](C(=O)N[C@@H]2C(=O)N3[C@@H]2SC(C)(C)[C@@H]3C(=O)O)c2ccccc2)C(=O)C1=O [PIPERACILLIN]
- MIC50 (Phocaeicola vulgatus [12]): > 128 µg/mL
- MIC90 (Phocaeicola vulgatus [12]): > 128 µg/mL
- Activity (Bacteroides uniformis): 35%
- MIC50 (Bacteroides caccae [13]): > 128 µg/mL
- MIC90 (Bacteroides caccae [13]): > 128 µg/mL
- Activity (Bacteroides caccae [14]): 4%
- Activity (Fusobacterium mortiferum [15]): 10%
- MIC50 (Fusobacterium mortiferum [16]): 0.5 µg/mL
- MIC90 (Fusobacterium mortiferum [16]): 2 µg/mL
- Activity [17]: 100%
- Activity (Fusobacterium nucleatum): 0%
- Activity (Prevotella intermedia [18]): 71%
- MIC (Veillonella parvula): > 0.03 µg/mL
- Activity (Clostridium tertium): 0%
- Activity (Clostridium septicum [19]): 100%
- Activity (Clostridium septicum [20]): 0%
- MIC50 [21]: 0.12 µg/mL (≈ 0.232 µM)
- MIC90 [21]: 8 µg/mL (≈ 15.5 µM)
- Activity [22]: 3%
- Activity [23]: 0%
- Activity [24]: 97%
- MIC50 (Finegoldia magna [25]): 0.12 µg/mL (≈ 0.232 µM)
- MIC90 (Finegoldia magna [25]): 8 µg/mL (≈ 15.5 µM)
- MIC (Finegoldia magna [26]): 0.03 µg/mL
- MIC50 (Finegoldia magna [26]): 0.03 µg/mL
- MIC90 (Finegoldia magna [26]): 2 µg/mL

Reference: ChEMBL document CHEMBL1671627, “Increasing trends in antimicrobial resistance among clinically important anaerobes and Bacteroides fragilis isolates causing nosocomial infections: emerging resistance to carbapenems” (2008)
